Legend:
[1] = Plasma concentration was determined after 1 hr at a dose 30 mg/kg administered orally to rat-10; assay type: ADME, organism-based; parameters: dose 30 mg/kg, route oral; conditions: po
Summary of the method: (§1)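 Sprague-Dawley rats, n=2 per compound, dosed orally at 30 mg/kg. Plasma drug concentration measured 1 and 8 h after dosing.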

[2] = Plasma concentration was determined after 1 hr at a dose 30 mg/kg administered orally to rat-9; assay type: ADME, organism-based; parameters: dose 30 mg/kg, route oral; conditions: po; summary of the method: as §1
[3] = Plasma concentration was determined after 8 hr at a dose 30 mg/kg administered orally to rat-10; assay type: ADME, organism-based; parameters: dose 30 mg/kg, route oral; conditions: po; summary of the method: as §1
[4] = Plasma concentration was determined after 8 hr at a dose 30 mg/kg administered orally to rat-9; assay type: ADME, organism-based; parameters: dose 30 mg/kg, route oral; conditions: po; summary of the method: as §1
[5] = pharmacokinetic parameter was evaluated after oral administration of 30 mg/kg to rat; assay type: ADME, organism-based; parameters: dose 30 mg/kg, route oral; conditions: in vivo
Summary of the method: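 Sprague-Dawley rats, n=3, dosed orally at 30 mg/kg. Plasma drug concentrations were followed to derive Tmax (h), Cmax (µg/mL), T1/2 (h) and AUC0-∞ (µg h/mL).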

[6] = molecular target: Fibroblast growth factor receptor (Homo sapiens, UniProt P22607+P11362+P22455+P21802); test: Inhibition of Fibroblast growth factor receptor autophosphorylation; assay type: protein assay
[7] = molecular target: T1, Receptor-type tyrosine-protein kinase FLT3 (Homo sapiens, UniProt P36888); test: Inhibition of Flt3 autophosphorylation
T1 sequence (P36888 whole entry): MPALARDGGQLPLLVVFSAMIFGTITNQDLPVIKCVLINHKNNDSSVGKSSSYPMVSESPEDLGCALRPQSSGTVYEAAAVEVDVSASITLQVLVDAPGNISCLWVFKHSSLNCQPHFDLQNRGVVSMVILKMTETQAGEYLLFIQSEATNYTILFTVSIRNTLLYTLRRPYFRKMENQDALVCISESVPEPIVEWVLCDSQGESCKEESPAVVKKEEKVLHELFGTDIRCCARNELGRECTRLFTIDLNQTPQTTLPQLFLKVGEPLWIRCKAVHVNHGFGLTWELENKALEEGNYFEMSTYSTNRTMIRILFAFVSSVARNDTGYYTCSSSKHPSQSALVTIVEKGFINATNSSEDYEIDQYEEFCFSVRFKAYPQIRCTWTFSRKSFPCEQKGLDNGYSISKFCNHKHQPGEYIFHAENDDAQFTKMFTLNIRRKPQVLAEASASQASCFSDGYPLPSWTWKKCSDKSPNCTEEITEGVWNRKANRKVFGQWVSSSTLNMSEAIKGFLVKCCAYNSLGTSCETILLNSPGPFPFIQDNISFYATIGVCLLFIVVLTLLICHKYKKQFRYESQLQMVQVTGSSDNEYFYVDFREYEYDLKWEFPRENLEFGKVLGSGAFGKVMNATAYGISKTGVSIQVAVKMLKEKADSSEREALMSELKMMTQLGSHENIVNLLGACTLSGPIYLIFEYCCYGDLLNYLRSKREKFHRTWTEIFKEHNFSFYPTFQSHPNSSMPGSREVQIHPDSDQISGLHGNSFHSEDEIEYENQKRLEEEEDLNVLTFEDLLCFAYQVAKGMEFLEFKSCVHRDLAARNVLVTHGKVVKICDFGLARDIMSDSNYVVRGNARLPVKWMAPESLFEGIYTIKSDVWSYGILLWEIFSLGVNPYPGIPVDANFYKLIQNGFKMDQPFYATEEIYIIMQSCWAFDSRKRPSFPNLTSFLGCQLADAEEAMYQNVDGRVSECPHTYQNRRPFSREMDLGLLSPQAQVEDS

[8] = molecular target: Mitogen-activated protein kinase; ERK1/ERK2 (Homo sapiens, UniProt P27361+P28482); test: Inhibition of Extracellular signal-regulated kinase (Erk); assay type: protein assay
Summary of the method: (§2)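 Substrate phosphorylation measured in an in vitro assay with purified enzyme; IC50 values in µmol/L.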

[9] = molecular target: Dual specificity mitogen-activated protein kinase kinase 1 (Homo sapiens, UniProt Q02750); test: Inhibition of Mitogen activated protein kinase kinase 1; summary of the method: as §2
Dual specificity mitogen-activated protein kinase kinase 1, sequence (Q02750 whole entry): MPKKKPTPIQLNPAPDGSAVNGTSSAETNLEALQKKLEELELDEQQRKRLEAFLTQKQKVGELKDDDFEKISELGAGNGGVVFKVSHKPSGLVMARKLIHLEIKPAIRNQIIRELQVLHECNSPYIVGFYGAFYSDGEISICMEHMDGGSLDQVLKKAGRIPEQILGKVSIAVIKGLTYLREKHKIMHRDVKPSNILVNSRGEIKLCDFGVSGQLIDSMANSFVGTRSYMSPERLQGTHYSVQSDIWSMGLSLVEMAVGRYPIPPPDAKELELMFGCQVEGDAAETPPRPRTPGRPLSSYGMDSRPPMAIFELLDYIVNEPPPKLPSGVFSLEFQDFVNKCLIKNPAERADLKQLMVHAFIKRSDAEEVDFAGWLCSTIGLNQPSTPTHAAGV

[10] = molecular target: MAP kinase p38 (Homo sapiens, UniProt O15264+Q15759+Q16539+P53778); test: Inhibition of Mitogen-activated protein kinase p38; assay type: protein assay; summary of the method: as §2
[11] = molecular target: T2, Dual specificity mitogen-activated protein kinase kinase 6 (Homo sapiens, UniProt P52564); test: Inhibition of Mitogen activated protein kinase kinase 6; summary of the method: as §2
T2 sequence (P52564 whole entry): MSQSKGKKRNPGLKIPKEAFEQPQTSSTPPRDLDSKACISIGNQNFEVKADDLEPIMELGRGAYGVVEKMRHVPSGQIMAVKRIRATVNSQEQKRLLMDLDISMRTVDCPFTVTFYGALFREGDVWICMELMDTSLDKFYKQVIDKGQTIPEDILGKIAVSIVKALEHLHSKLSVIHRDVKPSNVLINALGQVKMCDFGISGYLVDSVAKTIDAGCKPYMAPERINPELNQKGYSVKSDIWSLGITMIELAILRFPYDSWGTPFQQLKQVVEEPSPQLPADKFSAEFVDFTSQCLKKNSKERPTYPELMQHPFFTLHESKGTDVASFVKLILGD

[12] = molecular target: Protein kinase C (PKC); test: Inhibition of Protein kinase C; assay type: protein assay; summary of the method: as §2
[13] = molecular target: cAMP-dependent protein kinase (PKA) (Homo sapiens, UniProt P22694+P17612+P22612); test: Inhibition of Protein kinase A (PKA); assay type: protein assay; summary of the method: as §2
[14] = molecular target: Proto-oncogene tyrosine-protein kinase Src (Homo sapiens, UniProt P12931); test: Inhibition of Src protein tyrosine kinase; summary of the method: as §2
Proto-oncogene tyrosine-protein kinase Src, sequence (P12931 2-536 limits assumed): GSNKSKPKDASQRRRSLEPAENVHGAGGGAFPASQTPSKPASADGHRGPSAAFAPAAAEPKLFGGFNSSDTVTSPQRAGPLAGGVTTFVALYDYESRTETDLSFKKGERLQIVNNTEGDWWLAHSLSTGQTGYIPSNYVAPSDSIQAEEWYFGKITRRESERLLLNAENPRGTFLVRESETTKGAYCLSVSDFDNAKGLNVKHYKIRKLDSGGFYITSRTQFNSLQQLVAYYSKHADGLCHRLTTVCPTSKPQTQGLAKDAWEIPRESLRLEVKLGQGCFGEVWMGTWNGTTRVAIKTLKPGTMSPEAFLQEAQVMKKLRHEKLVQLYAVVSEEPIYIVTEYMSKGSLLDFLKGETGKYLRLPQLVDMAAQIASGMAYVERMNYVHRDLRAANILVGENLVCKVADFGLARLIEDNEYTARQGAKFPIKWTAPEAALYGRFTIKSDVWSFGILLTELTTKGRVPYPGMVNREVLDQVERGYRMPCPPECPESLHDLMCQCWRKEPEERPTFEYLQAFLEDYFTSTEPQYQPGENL

[15] = molecular target: Vascular endothelial growth factor receptor 2 (Homo sapiens, UniProt P35968); test: Inhibition of Vascular endothelial growth factor receptor 2 (VEGFR-2) autophosphorylation
Vascular endothelial growth factor receptor 2, sequence (P35968 whole entry): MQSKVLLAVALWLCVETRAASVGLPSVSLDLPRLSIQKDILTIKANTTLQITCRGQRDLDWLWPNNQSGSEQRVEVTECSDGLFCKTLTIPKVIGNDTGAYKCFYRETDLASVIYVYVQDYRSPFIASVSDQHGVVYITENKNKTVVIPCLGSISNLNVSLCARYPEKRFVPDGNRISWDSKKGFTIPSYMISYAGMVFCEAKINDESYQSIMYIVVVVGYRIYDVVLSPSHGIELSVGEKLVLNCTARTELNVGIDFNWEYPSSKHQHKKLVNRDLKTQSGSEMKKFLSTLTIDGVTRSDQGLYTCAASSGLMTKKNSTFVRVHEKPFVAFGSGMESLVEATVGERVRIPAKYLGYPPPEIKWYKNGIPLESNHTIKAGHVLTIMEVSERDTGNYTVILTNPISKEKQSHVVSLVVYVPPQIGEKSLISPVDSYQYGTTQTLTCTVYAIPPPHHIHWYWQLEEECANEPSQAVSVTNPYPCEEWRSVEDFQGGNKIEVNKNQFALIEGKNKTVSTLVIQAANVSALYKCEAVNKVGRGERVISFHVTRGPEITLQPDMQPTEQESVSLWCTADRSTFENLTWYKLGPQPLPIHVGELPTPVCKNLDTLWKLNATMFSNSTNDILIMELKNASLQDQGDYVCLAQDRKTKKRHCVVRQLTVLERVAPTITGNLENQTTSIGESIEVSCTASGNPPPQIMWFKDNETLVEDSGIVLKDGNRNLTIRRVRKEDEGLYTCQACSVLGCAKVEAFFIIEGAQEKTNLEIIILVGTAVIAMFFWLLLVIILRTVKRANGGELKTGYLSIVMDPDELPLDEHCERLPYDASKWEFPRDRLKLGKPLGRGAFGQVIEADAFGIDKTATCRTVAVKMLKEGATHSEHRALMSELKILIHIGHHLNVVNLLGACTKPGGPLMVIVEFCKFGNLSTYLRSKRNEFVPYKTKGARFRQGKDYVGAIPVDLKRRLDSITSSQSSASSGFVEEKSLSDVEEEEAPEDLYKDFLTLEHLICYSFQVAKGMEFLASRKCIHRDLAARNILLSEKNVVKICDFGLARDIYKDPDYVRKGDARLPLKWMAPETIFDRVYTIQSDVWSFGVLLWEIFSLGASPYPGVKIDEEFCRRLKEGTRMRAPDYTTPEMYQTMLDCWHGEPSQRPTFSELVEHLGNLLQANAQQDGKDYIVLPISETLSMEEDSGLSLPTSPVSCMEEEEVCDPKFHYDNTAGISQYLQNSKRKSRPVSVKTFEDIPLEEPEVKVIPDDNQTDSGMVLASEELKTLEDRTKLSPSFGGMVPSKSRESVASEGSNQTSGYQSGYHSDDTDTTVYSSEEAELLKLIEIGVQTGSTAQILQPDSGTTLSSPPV

[16] = molecular target: Mitogen-activated protein kinase 8 (Homo sapiens, UniProt P45983); test: Inhibition of c-Jun N-terminal kinase (Jnk); summary of the method: as §2
Mitogen-activated protein kinase 8, sequence (P45983 whole entry): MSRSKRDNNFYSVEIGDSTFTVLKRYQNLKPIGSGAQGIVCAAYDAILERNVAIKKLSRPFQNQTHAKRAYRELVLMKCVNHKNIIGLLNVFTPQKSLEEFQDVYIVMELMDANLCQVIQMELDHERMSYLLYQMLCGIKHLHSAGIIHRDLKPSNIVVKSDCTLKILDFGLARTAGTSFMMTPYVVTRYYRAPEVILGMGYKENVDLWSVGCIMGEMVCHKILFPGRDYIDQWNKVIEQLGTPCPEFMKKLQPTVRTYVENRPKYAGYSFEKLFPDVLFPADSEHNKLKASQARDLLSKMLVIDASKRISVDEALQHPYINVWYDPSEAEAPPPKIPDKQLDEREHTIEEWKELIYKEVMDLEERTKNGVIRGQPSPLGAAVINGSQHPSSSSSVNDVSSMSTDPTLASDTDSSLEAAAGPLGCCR

[17] = molecular target: Tyrosine-protein kinase ABL (Homo sapiens, UniProt P00519+P42684); test: Inhibition of Abl tyrosine kinase; assay type: protein assay; summary of the method: as §2
[18] = molecular target: Macrophage colony-stimulating factor 1 receptor (Homo sapiens, UniProt P07333); test: Inhibition of Colony stimulating factor 1 receptor (CSF-1R) autophosphorylation
Macrophage colony-stimulating factor 1 receptor, sequence (P07333 whole entry): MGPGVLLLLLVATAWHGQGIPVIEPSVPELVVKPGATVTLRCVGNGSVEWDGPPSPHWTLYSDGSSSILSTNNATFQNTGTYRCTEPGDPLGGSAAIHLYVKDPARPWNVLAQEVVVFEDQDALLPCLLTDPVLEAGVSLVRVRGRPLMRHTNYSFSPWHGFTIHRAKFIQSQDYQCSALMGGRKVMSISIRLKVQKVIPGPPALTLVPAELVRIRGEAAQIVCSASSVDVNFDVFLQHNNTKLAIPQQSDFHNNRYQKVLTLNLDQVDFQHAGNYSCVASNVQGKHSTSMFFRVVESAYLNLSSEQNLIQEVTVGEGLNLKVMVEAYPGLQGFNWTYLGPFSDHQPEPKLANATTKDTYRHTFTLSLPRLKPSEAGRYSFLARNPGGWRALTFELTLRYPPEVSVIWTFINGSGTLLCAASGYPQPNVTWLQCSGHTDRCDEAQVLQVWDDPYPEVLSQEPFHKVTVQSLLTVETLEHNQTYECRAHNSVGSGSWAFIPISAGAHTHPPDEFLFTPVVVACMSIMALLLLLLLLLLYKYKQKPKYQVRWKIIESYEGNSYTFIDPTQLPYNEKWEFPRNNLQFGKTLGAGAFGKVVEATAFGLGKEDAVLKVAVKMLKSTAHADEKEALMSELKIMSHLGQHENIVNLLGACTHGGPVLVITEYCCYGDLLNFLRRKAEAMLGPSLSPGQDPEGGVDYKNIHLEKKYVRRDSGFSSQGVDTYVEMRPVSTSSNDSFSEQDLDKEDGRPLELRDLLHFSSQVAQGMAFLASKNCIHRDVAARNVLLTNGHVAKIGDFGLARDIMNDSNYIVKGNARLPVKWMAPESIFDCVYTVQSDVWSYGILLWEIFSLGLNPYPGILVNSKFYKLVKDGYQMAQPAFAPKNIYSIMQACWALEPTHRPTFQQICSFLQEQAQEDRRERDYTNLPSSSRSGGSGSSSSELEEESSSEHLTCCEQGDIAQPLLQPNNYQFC

[19] = Plasma concentration was determined after 1 hr at a dose 30 mg/kg administered orally to rat-15; assay type: ADME, organism-based; parameters: dose 30 mg/kg, route oral; conditions: po; summary of the method: as §1
[20] = Plasma concentration was determined after 1 hr at a dose 30 mg/kg administered orally to rat-16; assay type: ADME, organism-based; parameters: dose 30 mg/kg, route oral; conditions: po; summary of the method: as §1
[21] = Plasma concentration was determined after 8 hr at a dose 30 mg/kg administered orally to rat-16; assay type: ADME, organism-based; parameters: dose 30 mg/kg, route oral; conditions: po; summary of the method: as §1
[22] = Lipophilicity was reported; assay type: physicochemical; conditions: octanol/water
[23] = molecular target: Platelet-derived growth factor receptor (Homo sapiens, UniProt P09619+P16234); test: Concentration required for 50% inhibition against autophosphorylation of Platelet-derived growth factor receptor beta in intact cells using a two site ELISA; assay type: cell-based
[24] = Plasma concentration was determined after 8 hr at a dose 30 mg/kg administered orally to rat-15; assay type: ADME, organism-based; parameters: dose 30 mg/kg, route oral; conditions: po; summary of the method: as §1

In the case of `COc1cc2ncnc(N3CCN(/C(S)=N\Cc4ccc5c(c4)OCO5)CC3)c2cc1OC`, the concentration at 1 h [1] is reported as 5900 ng/mL, the concentration at 1 h [2] is reported as 5100 ng/mL and the concentration at 8 h [3] is reported as 3600 ng/mL. It also gave a concentration at 8 h [4] of 2400 ng/mL, an AUC [5] of 89900 ng·h/mL and a Cmax [5] of 14500 ng/mL. For the same compound, the Tmax [5] was 3.33 h, the half-life [5] was 3.92 h and the IC50 [6] was 160 uM l-1. The IC50 [7] was 14.9 µM, the IC50 [8] was over 30 uM l-1 and the IC50 [9] was over 30 µM. For the same compound, the IC50 [10] was over 30 uM l-1, the IC50 [11] was over 30 µM and the IC50 [12] was over 30 uM l-1. It also gave an IC50 [13] of over 30 uM l-1, an IC50 [14] of over 30 µM and an IC50 [15] of 17.3 µM. The IC50 [16] was over 30 µM, the IC50 [17] was over 30 uM l-1 and the IC50 [18] was over 30 µM.

In the case of `COc1cc2ncnc(N3CCN(C(=S)NCc4ccco4)CC3)c2cc1OC`, the concentration at 1 h [19] is reported as 3000 ng/mL, the concentration at 1 h [20] is reported as 3700 ng/mL and the concentration at 8 h [21] is reported as 1400 ng/mL. For the same compound, the AUC [5] was 95800 ng·h/mL, the Cmax [5] was 7200 ng/mL and the Tmax [5] was 3.67 h. The half-life [5] was 3.33 h, the logD [22] was 2.75 and the IC50 [23] was 0.33 µM. It also gave a concentration at 8 h [24] of 1200 ng/mL.
